pIC50: −log10 of the molar value. Activity calls are given as the source filed them. The rule behind the calls is not given here.
Columns and labels:
[1] = molecular target: T1, MIF/CD74 (Macrophage migration inhibitory factor and HLA-DR antigens-associated invariant chain) (Homo sapiens, UniProt P04233+P14174); experiment: (§1) Inhibition of human recombinant biotinylated MIF/CD74 interaction after 30 mins; assay type: protein assay
T1 sequence (P14174 whole entry): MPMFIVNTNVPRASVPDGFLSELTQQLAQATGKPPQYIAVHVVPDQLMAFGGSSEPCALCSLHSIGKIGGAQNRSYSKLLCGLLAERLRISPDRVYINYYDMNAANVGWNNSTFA
T1 sequence (P04233 whole entry): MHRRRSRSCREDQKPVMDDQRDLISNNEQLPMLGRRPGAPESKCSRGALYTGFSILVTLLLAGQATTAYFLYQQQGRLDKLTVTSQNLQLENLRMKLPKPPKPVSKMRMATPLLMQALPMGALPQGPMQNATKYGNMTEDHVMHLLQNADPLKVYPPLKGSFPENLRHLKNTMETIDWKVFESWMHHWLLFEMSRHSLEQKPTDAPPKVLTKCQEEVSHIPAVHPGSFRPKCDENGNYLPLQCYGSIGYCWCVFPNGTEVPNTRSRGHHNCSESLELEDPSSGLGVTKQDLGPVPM
How it was run: (§2)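 Bound MIF was detected with streptavidin-alkaline phosphatase and p-nitrophenylphosphate substrate. Compounds were tested over 500- to 5000-fold concentration ranges.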

[2] = molecular target: T2, Macrophage migration inhibitory factor (Homo sapiens) (UniProt P14174); experiment: Inhibition of human recombinant MIF tautomerase at up to 0.1 uM
T2 sequence (whole entry): T1 sequence (P14174 whole entry)

[3] = molecular target: T2, Macrophage migration inhibitory factor (Homo sapiens); experiment: Inhibition of human recombinant MIF tautomerase at 30 uM by mass spectrometry analysis
[4] = molecular target: T3, MIF/CD74 (Macrophage migration inhibitory factor and HLA-DR antigens-associated invariant chain) (Homo sapiens) (UniProt P14174+P04233); experiment: Inhibition of human recombinant biotinylated MIF/CD74 interaction at 30 uM by mass spectrometry analysis; assay type: protein assay
[5] = molecular target: T4, Macrophage migration inhibitory factor (Homo sapiens, UniProt P14174); experiment: Inhibition of human recombinant MIF tautomerase; conditions: for pIC50: read-out: IC50
T4 sequence (P14174 whole entry): T1 sequence (P14174 whole entry)

[6] = molecular target: T3, MIF/CD74 (Macrophage migration inhibitory factor and HLA-DR antigens-associated invariant chain) (Homo sapiens); experiment: Inhibition of human recombinant biotinylated MIF/CD74 interaction at up to 10 uM after 30 mins; assay type: protein assay; how it was run: as §2
[7] = molecular target: T2, Macrophage migration inhibitory factor (Homo sapiens); experiment: Inhibition of MIF-dependent ERK1/2 phosphorylation in rheumatoid arthritis patient synovial fibroblasts assessed as phosphorylated ERK1/2 level at 300 nM after 30 mins
[8] = molecular target: T2, Macrophage migration inhibitory factor (Homo sapiens); experiment: Inhibition of MIF-dependent ERK1/2 phosphorylation in rheumatoid arthritis patient synovial fibroblasts assessed as total ERK1/2 level at 300 nM after 30 mins
[9] = molecular target: T5, MIF/CD74 (Macrophage migration inhibitory factor and HLA-DR antigens-associated invariant chain) (Homo sapiens, UniProt P14174+P04233); experiment: as §1; assay type: protein assay; how it was run: as §2
T5 sequence (P14174 whole entry): T1 sequence (P14174 whole entry)
T5 sequence (P04233 whole entry): T1 sequence (P04233 whole entry)

Row | Structure (SMILES) | inhibition [2] [%] | inhibition [6] [%] | also measured
1 | COc1cccc(Cn2c(=O)oc3ccc(C)cc32)c1OC | 32 |  | pIC50 [1]: 5.15
2 | Ic1cc(-c2ccccc2)ncn1 |  |  | inhibition [3]: 90%; inhibition [4]: 50%
3 | Cc1ccc2oc(=O)n(Cc3cccc(F)c3)c2c1 |  |  | IC50 [5]: Not Active
4 | Cc1cc2oc(=O)n(Cc3cccc(O)c3)c2cc1C | 33 | 32 | 
5 | COc1cccc(Cn2c(=O)oc3ccc(OC)cc32)c1 | 41 |  | pIC50 [1]: 3.70
6 | O=c1oc2ccc(F)cc2n1Cc1cccc(O)c1 | 32 | 18 | 
7 | COc1ccc(Cn2c(=O)oc3ccc(C)cc32)cc1 |  |  | IC50 [5]: Not Active
8 | Cc1ccc2c(c1)oc(=O)n2Cc1ccccc1 |  | 25 | 
9 | Cc1ccc2oc(=O)n(Cc3cccc(N)c3)c2c1 | 31 | 27 | 
10 | COc1ccc2oc(=O)n(Cc3cccc(O)c3)c2c1 | 10 |  | pIC50 [1]: 7.10
11 | O=c1oc2ccccc2n1Cc1ccccc1 |  | 18 | pIC50 [5]: 4.68
12 | O=c1oc2ccc(O)cc2n1Cc1cccc(O)c1 | 25 | 36 | 
13 | CCc1ccc2oc(=O)n(Cc3cccc(OC)c3)c2c1 | 13 | 15 | 
14 | Cc1ccc2oc(=O)n(Cc3cccc(O)c3)c2c1 |  | 40 | inhibition [3]: 50%; inhibition [4]: 50%; inhibition [7]: Active; inhibition [8]: Active
15 | O=c1oc2ccc(CO)cc2n1Cc1cccc(O)c1 |  |  | IC50 [5]: Not Active; pIC50 [1]: 4.52
16 | COc1cccc(Cn2c(=O)oc3ccc(F)cc32)c1 |  |  | IC50 [5]: Not Active
17 | O=c1oc2cc(O)ccc2n1Cc1ccccc1 | 28 | 22 | 

Row | Structure (SMILES) | inhibition [2] [%] | inhibition [6] [%] | also measured
18 | Cc1ccc2oc(=O)n(Cc3ccc(O)cc3)c2c1 |  |  | IC50 [5]: Not Active
19 | Cc1ccc2c(c1)oc(=O)n2Cc1cccc(O)c1 |  | 10 | pIC50 [5]: 8.12
20 | CCOc1cccc(Cn2c(=O)oc3ccc(C)cc32)c1 | 20 | 30 | 
21 | COc1ccccc1Cn1c(=O)oc2ccc(O)cc21 |  | 27 | pIC50 [5]: 4.52
22 | COc1cccc(Cn2c(=O)oc3ccc(O)cc32)c1OC |  |  | pIC50 [5]: 5.68; pIC50 [1]: 3.52
23 | CCOc1ccccc1Cn1c(=O)oc2ccc(C)cc21 | 21 | 45 | 
24 | COc1cccc(Cn2c(=O)oc3cc(C)ccc32)c1 | 16 | 24 | 
25 | COc1cc(Cn2c(=O)oc3ccc(C)cc32)cc(OC)c1 | 17 | 11 | 
26 | COc1cccc(Cn2c(=O)oc3cc(C)c(C)cc32)c1 | 25 |  | pIC50 [1]: 6.94
27 | CCc1ccc2oc(=O)n(Cc3cccc(O)c3)c2c1 |  | 19 | pIC50 [5]: 5.60
28 | COc1cccc(Cn2c(=O)oc3ccc(C)cc32)c1 |  | 42 | 
29 | O=c1oc2cc(F)ccc2n1Cc1cccc(O)c1 |  |  | IC50 [5]: Not Active; IC50 [9]: Not Active
30 | COc1cccc(Cn2c(=O)oc3cc(F)ccc32)c1 | 35 | 15 | 
31 | O=c1oc2ccc(O)cc2n1Cc1ccccc1 |  |  | IC50 [5]: Not Active
32 | COc1cc(O)cc(Cn2c(=O)oc3ccc(C)cc32)c1 | 12 | 22 | 
33 | CCOc1cc(O)cc(Cn2c(=O)oc3ccc(C)cc32)c1 | 30 | 35 | 
34 | COc1cccc(Cn2c(=O)oc3ccc(CO)cc32)c1 | 44 | 27 | 

From ChEMBL document CHEMBL1255523, “Optimization of N-benzyl-benzoxazol-2-ones as receptor antagonists of macrophage migration inhibitory factor (MIF)” (Bioorg Med Chem Lett, 2010)
